According to ChEMBL document CHEMBL1136726, “Synthesis and characterization of iodine-123 labeled 2beta-carbomethoxy-3beta-(4'-((Z)-2-iodoethenyl)phenyl)nortropane. A ligand for in vivo imaging of serotonin transporters by single-photon-emission tomography” (J Med Chem, 2003):

What was measured:
Assay type in all cases: ADME, organism-based
[1] = tested on: Rattus norvegicus; test: Ratio of distribution of radioactivity in rat brain region hypothalamus and cerebellum 60 min after intravenous administration of iodine labeled compound in absence of blocker in study 2; details: in vivo, 1 h
[2] = tested on: Rattus norvegicus; test: Distribution of radioactivity in rat brain region prefrontal cortex 60 min after intravenous administration of iodine labeled compound in presence of fluvoxamine blocker in study 1; details: in vivo, 1 h
In short: (§1)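 Male Sprague–Dawley rats (250–300 g), ketamine-anesthetized. Blocker (2 mg/kg) or none was given iv 15 min before tail-vein radioligand (10 µCi in 0.2 mL 10% EtOH/saline). Rats were killed at 60 min with im pentobarbital. Brain regions were dissected, weighed and gamma-counted. % dose/g was taken from decay-corrected, background-subtracted counts versus the injected dose.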

[3] = tested on: Rattus norvegicus; test: Distribution of radioactivity in rat heart 120 min after intravenous administration of iodine labeled compound; details: in vivo, 2 h
In short: (§2)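 Tail-vein injection of [123I]ZIENT (10 μCi in 0.2 mL 10% EtOH/0.9% NaCl, then 0.4 mL saline flush) into ketamine-anaesthetised male Sprague–Dawley rats (225–300 g). Animals were killed by cardiac excision at set times. Organs were excised, rinsed, blotted, weighed and gamma-counted. % dose/g was calculated against diluted aliquots of injectate. Mean ± SE, n=4–5.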

[4] = tested on: Rattus norvegicus; test: Distribution of radioactivity in rat brain 60 min after intravenous administration of iodine labeled compound; details: in vivo, 1 h
[5] = tested on: Rattus norvegicus; test: Distribution of radioactivity in rat brain region striatum 60 min after intravenous administration of iodine labeled compound in presence of reboxetine blocker in study 2; details: in vivo, 1 h
In short: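 Male Sprague–Dawley rats (250–300 g), ketamine-anaesthetised, received [123I]ZIENT (10 μCi) in 0.2 mL 10% ethanol/0.9% NaCl via the tail vein. […] Rats were killed at 60 min with pentobarbital, brain regions dissected and gamma-counted. Values are % dose/g from decay-corrected, background-subtracted counts against the diluted injected dose.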

[6] = tested on: Rattus norvegicus; test: Distribution of radioactivity in rat heart 5 min after intravenous administration of iodine labeled compound; details: in vivo; in short: as §2
[7] = tested on: Rattus norvegicus; test: Ratio of distribution of radioactivity in rat brain striatum and cerebellum 30 min after intravenous administration of iodine labeled compound; details: in vivo, 0.5 h
In short: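 Male Sprague–Dawley rats (225–300 g), ketamine anesthesia, injected via tail vein with [123I]ZIENT (10 μCi in 0.2 mL 10% EtOH/0.9% NaCl, 0.4 mL saline flush). Killed at 5, 30, 60 or 120 min. Striatum and cerebellum dissected, weighed, γ-counted. Decay-corrected %injected dose/g taken against diluted injectate. Ratio is striatum over cerebellum. Four or five rats per time point, mean ± standard error.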

[8] = tested on: Rattus norvegicus; test: Distribution of radioactivity in rat brain hypothalamus 60 min after intravenous administration of iodine labeled compound; details: in vivo, 1 h
In short: (§3)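 Male Sprague–Dawley rats (225–300 g) under ketamine received 10 µCi radioligand iv (tail vein) in 10% EtOH/saline. Hypothalamus, prefrontal cortex, striatum, pons and cerebellum were dissected, weighed and gamma-counted. % injected dose/g was taken from decay-corrected counts versus diluted dose. Mean ± SE and range, n=5 (5, 30 min) or 4 (60, 120 min).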

[9] = tested on: Rattus norvegicus; test: Distribution of radioactivity in rat kidney 60 min after intravenous administration of iodine labeled compound; details: in vivo, 1 h; in short: as §2
[10] = tested on: Rattus norvegicus; test: Distribution of radioactivity in rat brain region hypothalamus 60 min after intravenous administration of iodine labeled compound in presence of reboxetine blocker in study 2; details: in vivo, 1 h; in short: as §1
[11] = tested on: Rattus norvegicus; test: Distribution of radioactivity in rat brain region pons 60 min after intravenous administration of iodine labeled compound in presence of reboxetine blocker in study 2; details: in vivo, 1 h; in short: as §1
[12] = tested on: Rattus norvegicus; test: Ratio of distribution of radioactivity in rat brain region striatum and cerebellum 60 min after intravenous administration of iodine labeled compound in absence of blocker in study 1; details: in vivo, 1 h
[13] = tested on: Rattus norvegicus; test: Distribution of radioactivity in rat brain pons 30 min after intravenous administration of iodine labeled compound; details: in vivo, 0.5 h; in short: as §3
[14] = tested on: Rattus norvegicus; test: Distribution of radioactivity in rat brain region hypothalamus 60 min after intravenous administration of iodine labeled compound in absence of blocker in study 2; details: in vivo, 1 h; in short: as §1
[15] = tested on: Rattus norvegicus; test: Distribution of radioactivity in rat brain cerebellum 30 min after intravenous administration of iodine labeled compound; details: in vivo, 0.5 h; in short: as §3
[16] = tested on: Rattus norvegicus; test: Ratio of distribution of radioactivity in rat brain hypothalamus and cerebellum 60 min after intravenous administration of iodine labeled compound; details: in vivo, 1 h
In short: (§4)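 Male Sprague–Dawley rats (225–300 g) under ketamine anaesthesia were given [123I]ZIENT (10 μCi) in 0.2 mL 10% EtOH/0.9% NaCl into the tail vein, with a saline flush. Hypothalamus, prefrontal cortex, striatum, pons and cerebellum were dissected and gamma-counted. % injected dose/g came from decay-corrected counts against the diluted injected dose, and region/cerebellum ratios were taken from these. Mean ± SE, n=4–5.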

[17] = tested on: Rattus norvegicus; test: Distribution of radioactivity in rat brain region pons 60 min after intravenous administration of iodine labeled compound in presence of RTI-113 blocker in study 1; details: in vivo, 1 h; in short: as §1
[18] = tested on: Rattus norvegicus; test: Ratio of distribution of radioactivity in rat brain hypothalamus and cerebellum 5 min after intravenous administration of iodine labeled compound; details: in vivo; in short: as §4
[19] = tested on: Rattus norvegicus; test: Distribution of radioactivity in rat spleen 120 min after intravenous administration of iodine labeled compound; details: in vivo, 2 h; in short: as §2
[20] = tested on: Rattus norvegicus; test: Distribution of radioactivity in rat testis 30 min after intravenous administration of iodine labeled compound; details: in vivo, 0.5 h; in short: as §2

COC(=O)[C@@H]1C2CCC(C[C@@H]1c1ccc(/C=C\I)cc1)N2 (stereo not given in full)
Distribution (dose/g) [1]: 3.95% | Distribution (dose/g) [2]: 0.28% | Distribution (dose/g) [3]: 0.22% | Distribution (dose/g) [4]: 0.62% | Distribution (dose/g) [5]: 0.66% | Distribution (dose/g) [6]: 0.81% | Distribution (dose/g) [7]: 2.25% | Distribution (dose/g) [8]: 0.77% | Distribution (dose/g) [9]: 0.34% | Distribution (dose/g) [10]: 0.65% | Distribution (dose/g) [11]: 0.53% | Distribution (dose/g) [12]: 3.17% | Distribution (dose/g) [13]: 0.6% | Distribution (dose/g) [14]: 0.75% | Distribution (dose/g) [15]: 0.32% | Distribution (dose/g) [16]: 3.08% | Distribution (dose/g) [17]: 0.56% | Distribution (dose/g) [18]: 1.09% | Distribution (dose/g) [19]: 0.43% | Distribution (dose/g) [20]: 0.34%
